What was measured:
[1] = biological target: T1, Diamine acetyltransferase 1 (Homo sapiens, UniProt P21673); assay: Effect of 10 uM on spermine/spermidine-N-acetyltransferase (SSAT) induction in non-SCLC cells; assay type: cell-based
How it was run: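 NCI H157 non-small-cell lung tumor cells were exposed to 10 μM analogue. SSAT activity was assayed and expressed as pmol product/mg protein/min, then as fold increase over untreated control cells.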

NCI-H157 [2] = assay: Effect of exposure of H157 non-SCLC to compound (<10 uM) for 96-h, on natural polyamines and accumulation of the compound; Decrease; assay type: functional, cell-based; details: Homo sapiens
How it was run: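 H157 non-SCLC cells were treated with 10 μM analogue. Cellular putrescine, spermidine and spermine, plus the intracellular analogue, were quantified and compared with untreated control cells.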

[3] = biological target: T2, Ornithine decarboxylase (Homo sapiens) (UniProt P11926); assay: Inhibition of ornithine decarboxylase (ODC); parameters: concentration or dose not given beside the values; details: concentration not given here
T2 sequence (whole entry): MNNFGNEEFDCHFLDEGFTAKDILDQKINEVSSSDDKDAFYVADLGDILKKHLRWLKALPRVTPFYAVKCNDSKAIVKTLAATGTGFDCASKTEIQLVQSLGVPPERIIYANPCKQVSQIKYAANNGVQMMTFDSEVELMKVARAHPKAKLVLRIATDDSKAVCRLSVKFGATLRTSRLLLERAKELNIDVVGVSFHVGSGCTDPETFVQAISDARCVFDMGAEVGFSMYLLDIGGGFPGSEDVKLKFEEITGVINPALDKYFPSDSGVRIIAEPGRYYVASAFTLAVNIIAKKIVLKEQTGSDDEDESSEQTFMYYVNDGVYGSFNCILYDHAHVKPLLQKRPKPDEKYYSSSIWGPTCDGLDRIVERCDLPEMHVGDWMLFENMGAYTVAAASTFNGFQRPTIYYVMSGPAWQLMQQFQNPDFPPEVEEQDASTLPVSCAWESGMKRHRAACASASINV

NCI-H157 [4] = assay: Activity against H157 non-SCLC cells in culture; assay type: functional, cell-based; details: Homo sapiens
[5] = biological target: T1, Diamine acetyltransferase 1; assay: Inhibitory activity of compound against SSAT extracted from superinduced H157 cells; assay type: cell-free
How it was run: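 SSAT came from crude extracts of superinduced H157 cells and was assayed at saturating spermidine.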

NCI-H157 [6] = assay: Effect of exposure of H157 non-SCLC (<10 uM) for 96-h, and accumulation of compound was determined; assay type: functional, Homo sapiens
[7] = Half-life period in liver tissues; assay type: ADME, tissue-based
[8] = biological target: S-adenosylmethionine decarboxylase (Homo sapiens) (UniProt P17707); assay: Inhibition of Inhibition of human form of S-adenosyl-methionine decarboxylase enzyme (AdoMet-DC); parameters: concentration or dose not given beside the values; details: concentration not given here
NCI-H157 [9] = assay: Spermine level in NCI H157 non-SCLC tumor cells following 24-h treatment with 10 uM of compound( Values in parentheses are control values); assay type: functional, Homo sapiens
How it was run: (§1)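 NCI H157 non-SCLC cells were exposed to 10 μM analogue alongside untreated controls. Cellular polyamines and analogue were quantified. SSAT activity was assayed in the cells and reported as pmol product/mg protein/min.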

[10] = Half-life period as determined by N-deethylation and stepwise removal of aminopropyl equivalents; assay type: ADME
NCI-H157 [11] = assay: Spermidine level in NCI H157 non-SCLC tumor cells following 24-h treatment with 10 uM of compound( Values in parentheses are control values); assay type: functional, Homo sapiens; how it was run: as §1
NCI-H157 [12] = assay: Putrescine level in NCI H157 non-SCLC tumor cells following 24-h treatment with 10 uM of compound( Values in parentheses are control values); assay type: functional, Homo sapiens; how it was run: as §1
NCI-H157 [13] = assay: BENSpm level in NCI H157 non-SCLC tumor cells following 24-h treatment with 10 uM of compound( Values in parentheses are control values); assay type: functional, Homo sapiens; how it was run: as §1
NCI-H157 [14] = assay: CHENSpm level in NCI H157 non-SCLC tumor cells following 24-h treatment with 10 uM of compound( Values in parentheses are control values); assay type: functional, Homo sapiens; how it was run: as §1
NCI-H157 [15] = assay: Spermine/Spermidine-N1-acetyltransferase activity in NCI H157 non-SCLC tumor cells following 24-h treatment with 10 uM of compound.( Values in parentheses are control values); assay type: functional, Homo sapiens; how it was run: as §1
NCH82 [16] = assay: Cytokinetic effects on H82 small-cell lung tumor line (SCLC) after 96-h treatment; assay type: functional, Homo sapiens
NCI-H157 [17] = assay: Spermine/Spermidine-N1-acetyltransferase activity in NCI H157 non-SCLC tumor cells following 24-h treatment with 10 uM of compound; assay type: functional, Homo sapiens; how it was run: as §1
[18] = Compound was evaluated for cytotoxic activity against PC-3, DU145 and LNCaP cell lines; assay type: functional, Homo sapiens
How it was run: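 PC-3, DU145 and LNCaP prostate cancer cells were exposed to analogues over 0.1–30 μM for 120 h. Dose–response curves of growth were recorded.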

NCI-H157 [19] = assay: In vitro activity against H157 non-small-cell lung tumor line (non-SCLC) cultures.; assay type: functional, cell-based; details: Homo sapiens
NCI-H157 [20] = assay: Spermidine level in NCI H157 non-SCLC tumor cells following 24-h treatment with 10 uM of compound; assay type: functional, Homo sapiens; how it was run: as §1
NCH82 [21] = assay: In vitro activity against H82 small-cell lung tumor line (SCLC) cultures.; assay type: functional, cell-based; details: Homo sapiens
NCI-H157 [22] = assay: CHENSpm level in NCI H157 non-SCLC tumor cells following 24-h treatment with 10 uM of compound; assay type: functional, Homo sapiens; how it was run: as §1
NCI-H157 [23] = assay: Putrescine level in NCI H157 non-SCLC tumor cells following 24-h treatment with 10 uM of compound; assay type: functional, Homo sapiens; how it was run: as §1
NCI-H157 [24] = assay: Spermine level in NCI H157 non-SCLC tumor cells following 24-h treatment with 10 uM of compound; assay type: functional, Homo sapiens; how it was run: as §1
NCI-H157 [25] = assay: BENSpm level in NCI H157 non-SCLC tumor cells following 24-h treatment with 10 uM of compound; assay type: functional, Homo sapiens; how it was run: as §1
Trypanosoma brucei [26] = assay: In vitro growth Inhibitory activity against K243 As-10-3 Strain of Trypanosoma brucei; assay type: functional, organism-based
How it was run: (§2)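 In vitro growth inhibition was run against T. b. brucei LAB EATRO 110 and T. b. rhodesiense KETRI 243, KETRI 243 As-10-3 and KETRI 269. […] ">100" means no appreciable inhibition up to the highest concentration tested.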

Trypanosoma brucei [27] = assay: In vitro growth Inhibitory activity against K269 Strain of Trypanosoma brucei.; assay type: functional, organism-based; how it was run: as §2
Trypanosoma brucei [28] = assay: In vitro growth Inhibitory activity against K243 Strain of Trypanosoma brucei.; assay type: functional, organism-based; how it was run: as §2
Trypanosoma brucei [29] = assay: In vitro growth Inhibitory activity against LAB 110 Strain of Trypanosoma brucei; assay type: functional, organism-based; how it was run: as §2
Spermine synthase = biological target: T3, Spermine synthase (Homo sapiens, UniProt P52788); assay: Inhibitory activity against spermine synthase
T3 sequence (P52788 whole entry): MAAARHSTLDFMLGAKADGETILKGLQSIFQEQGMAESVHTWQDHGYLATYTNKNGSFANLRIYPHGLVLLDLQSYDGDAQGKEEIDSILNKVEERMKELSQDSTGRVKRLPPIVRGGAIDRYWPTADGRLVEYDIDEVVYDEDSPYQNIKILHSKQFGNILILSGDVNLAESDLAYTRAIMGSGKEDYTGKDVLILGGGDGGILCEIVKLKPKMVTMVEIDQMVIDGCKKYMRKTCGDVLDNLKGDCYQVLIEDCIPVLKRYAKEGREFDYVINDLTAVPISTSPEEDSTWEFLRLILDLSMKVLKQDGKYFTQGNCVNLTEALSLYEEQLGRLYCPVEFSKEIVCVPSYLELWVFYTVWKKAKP

NCI-H157 [30] = assay: Effect of exposure of H157 non-SCLC to compound (<10 uM) for 96-h, on natural polyamines and accumulation of the compound; No significant change; assay type: functional, cell-based; details: Homo sapiens

T1 sequence (P21673 whole entry): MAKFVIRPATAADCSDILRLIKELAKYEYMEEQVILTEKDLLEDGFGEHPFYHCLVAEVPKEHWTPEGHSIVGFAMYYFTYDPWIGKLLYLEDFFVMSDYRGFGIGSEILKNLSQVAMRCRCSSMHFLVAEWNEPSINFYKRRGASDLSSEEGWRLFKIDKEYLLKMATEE

Structure (SMILES) | Induction [1] | Effect on polyamine pools (NCI-H157 [2]) | inhibition [3] [%] | Amount (NCI-H157 [6]) | inhibition [8] [%] | further results
C#CCNCCCNCCCNCCCNCC | > 500 | Decrease | < 50 | – | – | IC50 (NCI-H157 [4]): 1.1 µM; IC50 [5]: 40 µM
CCNCCCNCCCNCC1CCCCCC1 | > 500 | Decrease | – | >20 nM (mg of protein)-1 | – | –
CCNCCCNCCCNCCCNC1CCCCCC1 | > 500 | Decrease | – | >20 nM (mg of protein)-1 | – | –
CCNCCCCNCCCCNCCCCNCC [DIETHYLHOMOSPERMINE] | – | – | – | – | – | half-life [7]: 370 h
CCNCCCNCCCNCCCNCC [BIS(ETHYL)NORSPERMINE] | > 500 | Decrease | > 50 | >20 nM (mg of protein)-1 | > 50 | Polyamine level (NCI-H157 [9]): 0.51; half-life [10]: 1.22 h; Polyamine level (NCI-H157 [11]): 0; Polyamine level (NCI-H157 [12]): 0; Polyamine level (NCI-H157 [13]): 36.07; Polyamine level (NCI-H157 [14]): 0; Activity (NCI-H157 [15]): 148141 (pM of product) min-1 (mg of protein)-1
CCNCCCNCCCNCCCO | > 500 | Decrease | < 50 | >20 nM (mg of protein)-1 | < 50 | Effect (NCH82 [16]): 0
CCNCCCNCCCNCCCNCC1CCCCCC1 | 0 | Decrease | < 50 | >20 nM (mg of protein)-1 | < 50 | Activity (NCI-H157 [17]): 781 (pM of product) min-1 (mg of protein)-1; CC [18]: 30 µM; IC50 (NCI-H157 [19]): 0.4 µM; Polyamine level (NCI-H157 [20]): 6.44; IC50 (NCH82 [21]): 0.7 µM; Polyamine level (NCI-H157 [22]): 14.66; Polyamine level (NCI-H157 [23]): 4.28; Polyamine level (NCI-H157 [24]): 15.97; Polyamine level (NCI-H157 [25]): 0
CCNCCCNCCCNCCCN1CCCCCC1 | > 500 | Decrease | – | – | – | –
CCNCCCNCCCNCCCNCC1CCC(Br)CC1 (stereo not drawn) | < 50 | Decrease | < 50 | >20 nM (mg of protein)-1 | < 50 | –
COc1cccc(CNCCCNCCCCCCCNCCCNCc2cccc(OC)c2)c1 | – | – | – | – | – | IC50 (Trypanosoma brucei [26]): 5.5 µM; IC50 (Trypanosoma brucei [27]): 16.5 µM; IC50 (Trypanosoma brucei [28]): 18.5 µM; IC50 (Trypanosoma brucei [29]): 22 µM
NCCCNCCCCCC(CCN)SC[C@H]1O[C@@H](n2cnc3c(N)ncnc32)[C@H](O)[C@@H]1O (stereo partly drawn) | – | – | – | – | – | IC50 (Spermine synthase): 0.02 µM
C(CCCNCCCNCC1CCCCCC1)CCCNCCCNCC1CCCCCC1 | 0 | – | – | – | – | NC (NCI-H157 [30]): No significant change
CCNCCCCNCCCNCC | > 50 | Decrease | > 50 | >20 nM (mg of protein)-1 | < 50 | –

Source: ChEMBL document CHEMBL1134460, “Terminally alkylated polyamine analogues as chemotherapeutic agents” (J Med Chem, 2001)
